# High-throughput results as filed in PubChem.
# 697 NFkB inh = inhibitors of PMA/ionomycin-induced NF-kB reporter, 697 cells, primary screen, B-cell NF-kB inhibitor project, cell-based, luminescence, uHTS; inhibition, % at 4 µM; 697 B-cell NF-kB luciferase reporter, 16 h; hit rate 0.33% among 330,000; in the data active = inhibition above about 35%
# CHOP UPR activ = activators of apoptotic CHOP UPR arm, primary screen, cell-based, CHO-CHOP luciferase reporter, luminescence, uHTS; UPR activation; percent of tunicamycin response over DMSO baseline; activation, % at 10 µM; hit rate 0.34% among 330,000; AID 449763, 2010;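 active = at 10 µM dose, activation of 40% or more, normalized to positive control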;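 note: 100% = tunicamycin at 10 µg/mL and 0% = DMSO alone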
#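 Evaluation: % reporter activation, DMSO baseline versus tunicamycin full activation; System: CHO-CHOP luciferase reporter cell line; Input: 500 cells/well; Incubation: 6 h compound treatment, 37 °C; Measured by: Steady-Glo luciferase luminescence; Dosing: one dose, 10 µM in 0.5% DMSO; Buffer or medium: F12 medium, 10% FBS; Benchmarks: positive tunicamycin 10 µg/mL, negative DMSO alone.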
# UPR XBP1 act = activators of adaptive XBP1 UPR arm, primary screen, cell-based, CHO-XBP1 luciferase reporter, luminescence, uHTS | activation, % at 20 µM | IRE1-XBP1 UPR activation; percent of tunicamycin response, DMSO as zero | hit rate 0.33% among 330,000;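 active = versus positive control, 20 µM dose yields 30% or more activation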;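 note: 100% = tunicamycin at 10 µg/mL and 0% = DMSO only wells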
#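 Material: CHO-XBP1 cells stably carrying IRE1-XBP1-driven luciferase reporter / Amount: 1000 cells per well / Compound: 20 µM, 1% DMSO / Times: 6 h treatment, 37 °C / Detection: luciferase luminescence / Measure: % activation of reporter signal versus tunicamycin and DMSO controls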
# CHOP inhibitor = inhibitors of CHOP promoter induction, primary screen, cell-based, unfolded protein response, luciferase reporter; AID 2732, 2010; inhibition, % at 10 µM; hit rate 3.8% among 220,000; CHO-K1 CHOP-promoter luciferase, tunicamycin-induced, 15-18 h;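 active = compounds that reduced the stress-induced luciferase reporter signal by more than about 70% of percent inhibition, limit read from the data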;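 note: 0% = tunicamycin plus vehicle and 100% = wells without tunicamycin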
# Jurkat NFkB inh = inhibitors of induced NF-kB luciferase reporter, primary screen, TCR NF-kB activation inhibitor project, cell-based, luminescence, uHTS; hit rate 0.53% among 330,000; Jurkat, PMA/ionomycin-induced NF-kB luciferase reporter; inhibition, % at 4 µM; AID 435003, 2010; in the data active = inhibition above about 50%
# Gli-Sufu block = Gli-Sufu pathway antagonists, primary screen, luciferase luminescence, Sufu-KO-LIGHT cells, uHTS | Sufu-KO-LIGHT fibroblasts, Gli luciferase reporter luminescence | inhibition, % at 5 µM | hit rate 0.74% among 340,000;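 active = inhibition above about 55%, limit read from the data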;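 note: 0% = DMSO-treated cells and 100% = wells with medium but no cells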
# Numbers without * were called inactive; . = no result given. In the library only some 3.9% were active in any assay of this set; here they are far more common.
SMILES,697 NFkB inh,CHOP UPR activ,UPR XBP1 act,CHOP inhibitor,Jurkat NFkB inh,Gli-Sufu block
COc1ccc(CNC(=O)C(=O)NCC2OCCN2S(=O)(=O)c2ccccc2)cc1 (centres undefined),9.5,-2.1,-5.6,.,-0.6,0.9
CC(=O)C1=C(O)C(=O)N(c2ccccn2)C1c1cccc(F)c1 (centres undefined),-3.6,1.8,4.2,.,-24.1,-6.7
O=C(/C=C/c1ccc([N+](=O)[O-])cc1)Nc1ncc([N+](=O)[O-])s1,.,.,.,94.2*,.,-82.5
CCCCCc1cc(=O)oc2c(C(CCN3CCCCC3)c3ccc(OC)cc3)c(OC)cc(OC)c12 (centres undefined),11.7,5.7,9.8,71.5*,-1.0,23.7
CC(C)CCNC(=O)NC(=O)CSc1nnc(-c2ccccc2Br)o1,-1.9,-1.3,-2.2,86.6*,1.8,-0.8
Cc1cn(CC(=O)NCCCN2CCCC2=O)c(=O)[nH]c1=O,.,.,.,.,.,21.2
Cc1cc(C2=NNC(=NC3CC3)SC2)c(C)n1Cc1ccco1,.,.,.,95.5*,.,84.0*
CC(=O)Nc1cccc(NC(=O)CSc2ncc(C(=O)Nc3ccccc3)c(=O)n2C)c1,-8.4,202.5*,-5.2,.,12.6,1.6
CCc1cc2c(=O)n(Cc3ccco3)c(SCC(=O)NCC3CCCO3)nc2s1 (centres undefined),-11.3,-1.0,-7.8,.,1.8,17.7
COc1ccc(CCn2c(O)c(C=Nc3cccc(F)c3)c(=O)[nH]c2=O)cc1OC,9.1,-1.0,-0.2,80.1*,3.9,-5.9
CSc1ccccc1OCc1cc(C(=O)N2CCc3c(Cl)cccc3C2)no1,-1.4,-1.9,-8.1,.,12.0,-11.5
Cc1occc(=O)c1OC(=O)Nc1ccc(Cl)c(Cl)c1,.,.,.,96.1*,.,-7.3
NC(=O)CC(NC(=O)Cc1cccc2ccccc12)c1ccc(NCCc2ccccc2F)c([N+](=O)[O-])c1 (centres undefined),15.3,-1.2,-1.3,91.0*,11.8,-1.7
CCOC(=O)C1CCN(C(=O)CCC(=O)NNc2nc3ccccc3c3nc(C)nn23)CC1,4.8,1.6,-1.3,.,6.2,0.9
NC(=O)CC(NC(=O)Cc1cccc2ccccc12)c1ccc(NC2CCN(Cc3ccccc3)CC2)c([N+](=O)[O-])c1 (centres undefined),-20.1,1.4,-0.8,.,-10.6,3.6
Cc1ccc(C(=O)N/N=C\c2cc3c(cc2Br)OCO3)s1,-59.7,6.0,7.5,92.9*,17.1,-41.1
Cc1ccc(C)c2[nH]c(=O)c(CCNC(=O)CCc3ccccc3)cc12,2.4,0.0,1.9,.,-0.2,-3.4
CC1(C)CC2CC(C)(CN2C(=O)c2cc(-c3ccccc3O)on2)C1 (centres undefined),12.8,3.0,0.9,76.5*,19.2,-1.0
CC(=O)c1c(C)[nH]c(C(=O)N(C)CC(=O)Nc2ccc(Cl)c(C(F)(F)F)c2)c1C,-14.9,0.9,-0.6,.,7.2,19.9
CC(C)(C)c1ccc(CSc2nnc(-c3ccccn3)n2Cc2ccco2)cc1,-79.3,1.1,1.0,93.8*,-21.3,2.6
c1ccc(C2OCC3(CO2)COC(c2ccccc2)OC3)cc1 (centres undefined),-4.0,3.1,0.2,2.2,8.5,11.2
COCCCN1CN(S(=O)(=O)c2ccc(Cl)cc2)c2nc3ccccc3nc21,10.7,-1.4,-2.3,93.0*,-21.4,1.9
CCOC(=O)c1c(C)[nH]c(N=Nc2cccc(C)c2)c1C,-179.1,3.3,11.6,71.1*,-111.0,-103.8
O=C(c1ccccc1)N(C(=O)c1ccccc1)N1CCCC1,.,.,.,.,.,0.8
CCc1cc2c3c(c(=O)oc2cc1OC(C)C(=O)O)CCCC3 (centres undefined),6.0,0.7,-1.7,.,7.9,10.7
SMILES,697 NFkB inh,CHOP UPR activ,UPR XBP1 act,CHOP inhibitor,Jurkat NFkB inh,Gli-Sufu block
O=C(Nc1ccc(Cl)cc1)/C(=C/c1ccc([N+](=O)[O-])cc1)c1nc2ccccc2s1,.,.,.,104.7*,.,.
CCOC(=O)N1CCN(C(=O)C2CCN(C(=O)c3ccccc3C)CC2)CC1,.,.,.,.,.,0.5
COc1ccc(NC2=CC(c3ccc(OC)cc3)N(c3ccc(OC)cc3)C2=O)cc1 (centres undefined),14.0,-2.6,3.1,17.9,-2.2,.
Cc1cc(C)cc(OCC(=O)OC(C)C(=O)Nc2c(C)n(C)n(-c3ccccc3)c2=O)c1 (centres undefined),7.8,-0.2,-4.8,.,20.1,-3.4
CCN(CC)c1ccc(C(=O)NNC(=O)CCl)cc1,4.6,2.7,-3.1,-7.4,-7.5,-40.0
CCOC(=O)c1ccc(Oc2nc(N(C)C)nc(N(C)C)n2)cc1,5.2,-1.1,0.2,71.3*,0.0,10.9
O=C(Oc1cccc2cccnc12)c1cccc(N2C(=O)C3C4CCC(C4)C3C2=O)c1 (centres undefined),8.4,2.2,0.2,83.9*,4.0,-5.8
Cc1cccc(OCc2cc(-c3ccccc3)no2)c1C,-49.6,3.7,-7.1,.,-54.1,-70.8
O=S(=O)(NCc1ccc2c(c1)OCO2)c1ccc2c(c1)oc1ccccc12,-3.9,0.1,-3.0,95.2*,7.9,3.4
Brc1ccc2ncc3ccccc3c2c1,.,.,.,.,.,-10.0
CCc1ccc(-c2cc(C)no2)cc1S(=O)(=O)NCc1ccccc1OC,-18.0,-2.2,-4.1,.,-7.6,0.4
CN(C)c1ccc(/C=C/c2nc3ccccc3s2)cc1,-187.8,-7.2,-5.5,81.1*,-33.9,21.7
CCCCOC(=O)C1=C(C)Nc2nnnn2C1c1ccccc1Cl (centres undefined),-13.0,1.4,-0.7,83.5*,-5.4,5.4
CCc1nnc(NC(=O)c2cccc(C(=O)Nc3nnc(CC)s3)n2)s1,.,.,.,62.6,.,84.6*
Clc1ccc(OCCSc2ncccn2)c2ccccc12,-23.0,2.3,3.9,65.2,-32.1,-6.7
